Here are results for 12 molecules from ChEMBL document CHEMBL4000240, “Escape from adamantane: Scaffold optimization of novel P2X7 antagonists featuring complex polycycles” (Bioorg Med Chem Lett, 2017).

For orientation: IC50 means the midpoint of a concentration-inhibition curve. For orientation: inhibition means the drop in the measured response relative to a control, in per cent.

The target of assay [1] is T1, P2X purinoceptor 7 (Homo sapiens, UniProt Q99572).
T1 sequence (Q99572 whole entry): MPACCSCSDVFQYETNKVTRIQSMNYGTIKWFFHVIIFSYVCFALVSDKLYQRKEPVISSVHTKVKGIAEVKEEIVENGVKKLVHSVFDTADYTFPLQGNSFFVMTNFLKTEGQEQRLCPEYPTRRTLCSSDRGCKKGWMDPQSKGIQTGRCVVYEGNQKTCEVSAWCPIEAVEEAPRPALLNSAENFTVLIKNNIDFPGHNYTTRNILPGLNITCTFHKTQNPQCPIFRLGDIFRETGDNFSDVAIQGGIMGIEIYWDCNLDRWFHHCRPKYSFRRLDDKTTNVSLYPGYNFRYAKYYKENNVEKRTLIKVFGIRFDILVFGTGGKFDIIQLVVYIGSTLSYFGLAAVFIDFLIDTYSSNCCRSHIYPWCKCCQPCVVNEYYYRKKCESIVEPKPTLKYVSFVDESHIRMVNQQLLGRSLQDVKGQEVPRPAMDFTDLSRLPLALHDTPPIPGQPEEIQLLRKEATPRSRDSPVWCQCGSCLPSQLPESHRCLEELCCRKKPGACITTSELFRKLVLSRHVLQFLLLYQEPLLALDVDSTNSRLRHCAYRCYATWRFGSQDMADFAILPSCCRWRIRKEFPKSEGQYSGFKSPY
The experiment in a line: Antagonist activity at human P2X7 receptor expressed in HEK293 cells assessed as inhibition of BzATP-induced ethidium bromide uptake after 2 hrs by fluorescence assay. It counts as cell-based. The gist of the method:
(§1)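 HEK293 cells stably carrying hP2X7 (pcDNA3.1 plasmid, Lipofectamine transfection) grown in DMEM/10% FBS, 2 mM glutamine, antibiotics, 37 °C, 5% CO2. Cells at 2.5 x 10^6/mL in pH 7.4 HEPES buffer with sucrose or NaCl, given compound plus BzATP, 2 h at 37 °C. Ethidium read at ex 530/em 590 nm as % of BzATP-only uptake. IC50 by nonlinear regression, 3-6 experiments.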

Assay [2] has as its target T2, P2X purinoceptor 7 (Homo sapiens) (UniProt Q99572).
T2 sequence (whole entry): T1 sequence (Q99572 whole entry)
Briefly: Antagonist activity at human P2X7 receptor expressed in HEK293 cells assessed as inhibition of BzATP-induced ethidium bromide uptake at 10 uM after 2 hrs by fluorescence assay relative to control. It counts as cell-based. In a few lines:
as §1

A value given as a limit tells only on which side of the number the result lay.

In the case of `O=C(NNc1ccccc1C(F)(F)F)C12C3C=CC4C3C3C(C=CC31)C42`, the IC50 in assay [1] stood at 132 nM.
Still for that read-out and setting: with `O=C(NNc1ccccc1Cl)C12C3CCC4C3C3C(CCC31)C42` the figure was 933 nM; with `O=C(NNc1ccccc1C(F)(F)F)C12C3CCC4C3C3C(CCC31)C42`, 366 nM.
Still for that read-out and setting: the figure for `O=C(NNc1ccccc1Cl)C12C3C=CC4C3C3C(C=CC31)C42` is 96 nM.
Take `O=C(NNc1ccc(C(F)(F)F)cc1)C12C3CCC4C3C3C(CCC31)C42`: in assay [2], the inhibition was less than 20%.
On the same count and under the same terms, the figure for `O=C1C2C3C=CC(C4CC34)C2C(=O)N1Nc1ccccc1` (configuration not stated) is less than 20%.
On to `O=C(NNc1ccc(C(F)(F)F)cc1)C12C3C=CC4C3C3C(C=CC31)C42`, for which, in assay [2], the inhibition was less than 20%.
With `O=C(NNc1ccc(C(F)(F)F)cc1Cl)C12C3C=CC4C3C3C(C=CC31)C42`, the IC50 in assay [1] stood at 1560 nM.
As for `O=C1C2C3C=CC(C4CC34)C2C(=O)N1Nc1ccccc1F` (configuration not stated), in assay [2], the inhibition was less than 20%.
Regarding `CN([C@@H](Cc1ccc(OS(=O)(=O)c2cccc3cnccc23)cc1)C(=O)N1CCN(c2ccccc2)CC1)S(=O)(=O)c1cccc2cnccc12`, the IC50 in assay [1] was 96 nM.
With `O=C1C2C3C=CC(C4CC34)C2C(=O)N1Nc1ccccc1Cl` (configuration not stated), the inhibition in assay [2] is less than 20%.
Consider `CC12CC3CC1(C)CC3(C(=O)NNc1ccccc1Cl)C2`, for which the IC50 in assay [1] came to 18 nM.
